Results on twelve compounds are retold here after ChEMBL document CHEMBL3272084, “Adamantane and protoadamantanealkanamines as potential anti-Parkinson agents” (J Med Chem, 1976).

Calls of active or inactive are those of the source. No cut-off for these calls is given here.

The test system of data set [1] is Mus musculus. Nature of the data set: Antiparkinsonian activity in CFW mouse assessed as reversal of reserpine-induced catalepsy at 0.13 mmol/kg, sc measured every 30 mins up to 1.5 hrs. The data set is classed as functional, organism-based.
Data set [2] concerns Mus musculus. Kind of data set: Antidepressant activity in CFW mouse assessed as reversal of reserpine-induced hypothermia by measuring temperature index at 0.13 mmol/kg, sc measured every 30 mins up to 1.5 hrs. In kind it is functional, organism-based.
Data set [3] concerns Rattus norvegicus. Nature of the data set: Antiparkinsonian activity in Wistar rat assessed as reversal of reserpine-induced catalepsy at 0.13 mmol/kg, po measured every 30 mins up to 1.5 hrs. In kind it is functional, organism-based.
The nature of data set [4]: (§1) Acute toxicity in ip dosed albino CFW mouse assessed as mortality measured over 48 hrs. The data set is classed as organism-based. The settings on record: albino CFW, in vivo.
The nature of data set [5]: (§2) Acute toxicity in po dosed albino CFW mouse assessed as mortality measured over 48 hrs. In kind it is organism-based. The settings on record: albino CFW, in vivo.
Data set [6] deals with Mus musculus. Kind of data set: Antidepressant activity in CFW mouse assessed as reversal of reserpine-induced hypothermia by measuring temperature index at 0.16 mmol/kg, sc measured every 30 mins up to 1.5 hrs. The data set is classed as functional.
The subject of data set [7] is Mus musculus. Nature of the data set: Antiparkinsonian activity in CFW mouse assessed as reversal of reserpine-induced catalepsy at 0.16 mmol/kg, sc measured every 30 mins up to 1.5 hrs. The data set is classed as functional, organism-based.
In data set [8] the test system is Mus musculus. Nature of the data set: Antidepressant activity in CFW mouse assessed as reversal of reserpine-induced hypothermia by measuring temperature index at 0.03 mmol/kg, sc measured every 30 mins up to 1.5 hrs. The data set is classed as functional. In short, it runs like this: (§3)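 Groups of five CFW mice received reserpine 4 mg/kg sc. After 2.5 h, rectal temperature was taken. The temperature index (TI) is the sum of the group's mean changes from its mean initial temperature at 30, 60 and 90 min. Scoring: 0 = no effect, 1 = TI 5–10, 2 = TI >10. A run was repeated if the reserpine control TI fell outside −5 to −15.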

In data set [9] the test system is Mus musculus. Described as §1. The data set is classed as organism-based. To be noted: in vivo, 48 h.
Data set [10] relates to Mus musculus. The data set is described as §2. The data set is classed as organism-based. To be noted: in vivo, 48 h.
In data set [11] the test system is Rattus norvegicus. Nature of the data set: Antiparkinsonian activity in Wistar rat assessed as reversal of reserpine-induced catalepsy at 0.16 mmol/kg, po measured every 30 mins up to 1.5 hrs. In kind it is functional, organism-based.
For data set [12], the system named is Mus musculus. Nature of the data set: Antidepressant activity in CFW mouse assessed as reversal of reserpine-induced hypothermia by measuring temperature index at 0.02 mmol/kg, sc measured every 30 mins up to 1.5 hrs. The data set is classed as functional, organism-based.
Data set [13] relates to Mus musculus. Nature of the data set: Antiparkinsonian activity in CFW mouse assessed as reversal of reserpine-induced catalepsy at 0.02 mmol/kg, sc measured every 30 mins up to 1.5 hrs. The data set is classed as functional, organism-based.
In data set [14] the test system is Rattus norvegicus. Kind of data set: Potency index, ratio of compound to amantadine for antiparkinsonian activity in po dosed Wistar rat assessed as reversal of reserpine-induced catalepsy. In kind it is functional.
Data set [15] deals with Mus musculus. Kind of data set: Antiparkinsonian activity in CFW mouse assessed as reversal of reserpine-induced catalepsy at 0.09 mmol/kg, sc measured every 30 mins up to 1.5 hrs. In kind it is functional, organism-based. In short, it runs like this:
(§4)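 Groups of five CFW mice were given reserpine 4 mg/kg sc, and catalepsy was assessed 2.5 h later. Reversal was scored 0–5: 0 no effect, 1 marginal, 2 significant, 3 marked, 4 approaching complete, 5 complete reversal.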

In data set [16] the test system is Rattus norvegicus. Kind of data set: Antiparkinsonian activity in Wistar rat assessed as reversal of reserpine-induced catalepsy at 0.14 mmol/kg, po measured every 30 mins up to 1.5 hrs. In kind it is functional, organism-based.
For data set [17], the system named is Mus musculus. Kind of data set: Antidepressant activity in CFW mouse assessed as reversal of reserpine-induced hypothermia by measuring temperature index at 0.17 mmol/kg, sc measured every 30 mins up to 1.5 hrs. In kind it is functional.
Data set [18] concerns Mus musculus. Nature of the data set: Antiparkinsonian activity in CFW mouse assessed as reversal of reserpine-induced catalepsy at 0.17 mmol/kg, sc measured every 30 mins up to 1.5 hrs. The data set is classed as functional, organism-based.
Data set [19] has as its system Mus musculus. Kind of data set: Antidepressant activity in CFW mouse assessed as reversal of reserpine-induced hypothermia by measuring temperature index at 0.32 mmol/kg, sc measured every 30 mins up to 1.5 hrs. In kind it is functional, organism-based.
The test system of data set [20] is Mus musculus. Kind of data set: Antiparkinsonian activity in CFW mouse assessed as reversal of reserpine-induced catalepsy at 0.32 mmol/kg, sc measured every 30 mins up to 1.5 hrs. The data set is classed as functional, organism-based.
The test system of data set [21] is Mus musculus. Kind of data set: Antiparkinsonian activity in CFW mouse assessed as reversal of reserpine-induced catalepsy at 0.07 mmol/kg, sc measured every 30 mins up to 1.5 hrs. In kind it is functional, organism-based. In short, it runs like this: as §4
For data set [22], the system named is Mus musculus. Nature of the data set: Antidepressant activity in CFW mouse assessed as reversal of reserpine-induced hypothermia by measuring temperature index at 0.20 mmol/kg, sc measured every 30 mins up to 1.5 hrs. The data set is classed as functional, organism-based.
Data set [23] deals with Mus musculus. Nature of the data set: Antiparkinsonian activity in CFW mouse assessed as reversal of reserpine-induced catalepsy at 0.20 mmol/kg, sc measured every 30 mins up to 1.5 hrs. The data set is classed as functional, organism-based.
Data set [24] concerns Mus musculus. Kind of data set: Antidepressant activity in CFW mouse assessed as reversal of reserpine-induced hypothermia by measuring temperature index at 0.09 mmol/kg, sc measured every 30 mins up to 1.5 hrs. In kind it is functional. In short, it runs like this: as §3
For data set [25], the system named is Rattus norvegicus. Kind of data set: Antiparkinsonian activity in Wistar rat assessed as reversal of reserpine-induced catalepsy at 0.07 mmol/kg, po measured every 30 mins up to 1.5 hrs. In kind it is functional, organism-based.
Data set [26] relates to Rattus norvegicus. Nature of the data set: Antiparkinsonian activity in Wistar rat assessed as reversal of reserpine-induced catalepsy at 0.08 mmol/kg, po measured every 30 mins up to 1.5 hrs. The data set is classed as functional, organism-based.
For data set [27], the system named is Mus musculus. Kind of data set: Antidepressant activity in CFW mouse assessed as reversal of reserpine-induced hypothermia by measuring temperature index at 0.21 mmol/kg, sc measured every 30 mins up to 1.5 hrs. In kind it is functional.
Data set [28] relates to Rattus norvegicus. Kind of data set: Antiparkinsonian activity in Wistar rat assessed as reversal of reserpine-induced catalepsy at 0.21 mmol/kg, po measured every 30 mins up to 1.5 hrs. In kind it is functional, organism-based.
In data set [29] the test system is Mus musculus. Kind of data set: Antiparkinsonian activity in CFW mouse assessed as reversal of reserpine-induced catalepsy at 0.21 mmol/kg, sc measured every 30 mins up to 1.5 hrs. In kind it is functional, organism-based.

In the case of `CN(C)CC12CC3CC(CC(C3)C1Br)C2.Cl` (centres undefined), the result in data set [1] and in [2] was inactive. Also, the result in data set [3] was Active. Moreover, the 50% lethal dose (LD50) at 48 h in [4] came out at 500 µmol/kg; in data set [5], 1300 µmol/kg.

With `Cl.NC1CC2CC3CC(C2)C1C3` (centres undefined), the result in data set [6] and in [7] was inactive. Also, the figures for the median lethal dose (LD50) at 48 h in data set [4] and in data set [5] were 800 µmol/kg and 3200 µmol/kg, respectively.

Turning to `Cl.c1ccc(CCNC2CC3CC4CC(C3)C2C4)cc1` (stereo in doubt; 13), in data set [8], the Activity is given as 5. Besides, the LD50 in data set [9] stood at 0.2 mmol/kg; in data set [10] it was 0.5 mmol/kg.

`CNCC12CC3CC(CC(C3)C1Cl)C2.Cl` (centres undefined): the outcome in data set [11] was Active. Moreover, the outcome in [12] and in [13] was inactive. Further, the figures for the LD50 at 48 h in data set [4] and in [5] were 600 µmol/kg and 1200 µmol/kg, respectively. In addition, the Ratio in [14] worked out at 2.

Regarding `c1ccc(CCNC2CC3CC4CC(C3)C2C4)cc1` (stereo in doubt; 12), the outcome in data set [15] was Active. Further, the result in data set [16] was inactive.

On to `CNCC12CC3CC(CC(C3)C1Br)C2.Cl` (centres undefined), for which the Activity in data set [17] came out at 5. Also, the outcome in data set [18] and in data set [16] was Active. Moreover, the LD50 at 48 h in data set [4] and in [5] was 1000 µmol/kg throughout. For the same compound, the Ratio in data set [14] came to 2.

On to `CNCC1(O)CC2CC3CC(C2)C1C3.O=C(O)/C=C\C(=O)O` (centres undefined), for which the outcome in data set [19] and in [20] was inactive. Besides, the values for the LD50 at 48 h in [4] and in [5] were 1900 µmol/kg and 3900 µmol/kg, respectively.

On to `c1ccc(CCNC2CC3CC4CC(C3)C2C4)cc1` (stereo in doubt; 13), for which, in [21], the result was inactive. In addition, the outcome in data set [16] was Active.

Consider `CN(C)CC1(O)CC2CC3CC(C2)C1C3.Cl` (centres undefined), for which the outcome in [22] and in [23] was inactive. The results for the LD50 at 48 h in data set [4] and in data set [5] were 1200 µmol/kg and 1600 µmol/kg, respectively.

For `Cl.c1ccc(CNC2CC3CC4CC(C3)C2C4)cc1` (centres undefined), the Activity in data set [24] was >10. The result in data set [25] and in data set [15] was Active. In addition, the LD50 at 48 h came to 500 µmol/kg in data set [4] and 700 µmol/kg in [5].

For the compound `Br.CN1CCN(CC23CC4CC(CC(C4)C2Br)C3)CC1` (centres undefined), the outcome in data set [1], in data set [26] and in [2] was inactive. The LD50 at 48 h in [4] came out at 600 µmol/kg; in data set [5], 1200 µmol/kg.

On to `NC12CC3CC(CC(C3)C1)C2` [AMANTADINE], for which the Activity in data set [27] came out at 5. Besides, in data set [28], the result was Active. Also, the result in [29] was inactive.
